Results published in ChEMBL document CHEMBL1137295, “Discovery of HIV-1 protease inhibitors with picomolar affinities incorporating N-aryl-oxazolidinone-5-carboxamides as novel P2 ligands” (J Med Chem, 2006).

Key:
[1] = target: Human immunodeficiency virus type 1 protease (Human immunodeficiency virus 1, UniProt Q72874, Q7K); test: Inhibition of wild type HIV1 protease Q7K mutant
Method in brief: (§1)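 Protease desalted into 20 mM sodium acetate pH 5, about 50 nM apparent by A280. Preincubated with inhibitor in DMSO 20-30 min at room temperature. Buffer 0.1 M NaOAc, 1 M NaCl, 1 mM EDTA, 1 mM DTT, 2% DMSO, 1 mg/mL BSA, pH 4.7. Read 340/490 nm, 30 °C, ~10 min. Ki by nonlinear fit of initial velocity versus inhibitor concentration.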

[2] = target: Human immunodeficiency virus type 1 protease (Human immunodeficiency virus 1, UniProt Q72874, A71V/G73S/I84V/L10I/L63P/L90M); test: Inhibition of HIV1 protease L10I/L63P/A71V/G73S/I84V/L90M mutant; method in brief: as §1
[3] = target: Human immunodeficiency virus type 1 protease (Human immunodeficiency virus 1, UniProt Q72874, G48V/I54V/L10I/L63P/V82A); test: Inhibition of HIV1 protease L10I/G48V/I54V/L63P/V82A mutant; method in brief: as §1
[4] = target: Human immunodeficiency virus type 1 protease (Human immunodeficiency virus 1, UniProt Q72874, D30N/L63P/N88D); test: Inhibition of HIV1 protease D30N/L63P/N88D mutant; method in brief: as §1

COc1cccc(S(=O)(=O)N(CC2CCCO2)C[C@@H](O)[C@H](Cc2ccccc2)NC(=O)[C@@H]2CN(c3cccc(F)c3)C(=O)O2)c1 (single isomer, unassigned)
Ki [1]: 150 nM

COc1ccc(S(=O)(=O)N(CC(C)C)C[C@@H](O)[C@H](Cc2ccccc2)NC(=O)[C@@H]2CN(c3cccc(OC)c3)C(=O)O2)cc1
Ki [1]: 0.045 nM

COc1ccc(S(=O)(=O)N(CC2CC2)C[C@@H](O)[C@H](Cc2ccccc2)NC(=O)[C@@H]2CN(c3ccc(C(C)=O)cc3)C(=O)O2)cc1
Ki [1]: 0.8 nM

CC(=O)c1ccc(N2C[C@@H](C(=O)N[C@@H](Cc3ccccc3)[C@H](O)CN(CC(C)C)S(=O)(=O)c3ccc(N)cc3)OC2=O)cc1
Ki [1]: 0.184 nM

CC(=O)c1cccc(N2C[C@@H](C(=O)N[C@@H](Cc3ccccc3)[C@H](O)CN(CC(C)C)S(=O)(=O)c3ccc4c(c3)OCO4)OC2=O)c1
Ki [2]: 3.51 nM
Ki [3]: 0.72 nM
Ki [4]: 0.235 nM
Ki [1]: 0.006 nM

CC(=O)c1ccc(N2C[C@@H](C(=O)N[C@@H](Cc3ccccc3)[C@H](O)CN(Cc3cccs3)S(=O)(=O)c3cc(F)c(F)cc3F)OC2=O)cc1
Ki [1]: 168 nM

COc1cccc(S(=O)(=O)N(CC(C)C)C[C@@H](O)[C@H](Cc2ccccc2)NC(=O)[C@@H]2CN(c3ccccc3)C(=O)O2)c1
Ki [1]: 3.8 nM

CC(=O)c1cccc(N2C[C@@H](C(=O)N[C@@H](Cc3ccccc3)[C@H](O)CN(CC(C)C)S(=O)(=O)c3ccc(OC(F)(F)F)cc3)OC2=O)c1
Ki [1]: 2 nM

CC(C)CN(C[C@@H](O)[C@H](Cc1ccccc1)NC(=O)[C@@H]1CN(c2ccc(F)c(F)c2)C(=O)O1)S(=O)(=O)c1ccc(N)cc1
Ki [1]: 0.23 nM

CC(=O)c1ccc(N2C[C@@H](C(=O)N[C@@H](Cc3ccccc3)[C@H](O)CN(CC(C)C)S(=O)(=O)c3ccc4c(c3)OCO4)OC2=O)cc1
Ki [1]: 0.016 nM

CC(C)CN(C[C@@H](O)[C@H](Cc1ccccc1)NC(=O)[C@@H]1CN(c2cccc(F)c2)C(=O)O1)S(=O)(=O)c1ccc2c(c1)OCO2
Ki [1]: 0.107 nM

CC(C)CN(C[C@@H](O)[C@H](Cc1ccccc1)NC(=O)[C@@H]1CN(c2cccc(F)c2)C(=O)O1)S(=O)(=O)c1ccc(N)cc1
Ki [1]: 0.17 nM

COc1ccc(S(=O)(=O)N(CC(C)C)C[C@@H](O)[C@H](Cc2ccccc2)NC(=O)[C@@H]2CN(c3ccc(C(C)=O)cc3)C(=O)O2)cc1F
Ki [1]: 0.08 nM

COc1ccc(S(=O)(=O)N(CC(C)C)C[C@@H](O)[C@H](Cc2ccccc2)NC(=O)[C@@H]2CN(c3ccccc3)C(=O)O2)cc1
Ki [1]: 0.1 nM

COc1ccc(S(=O)(=O)N(CC(C)C)C[C@@H](O)[C@H](Cc2ccccc2)NC(=O)[C@@H]2CN(c3cccc(C(F)(F)F)c3)C(=O)O2)cc1F
Ki [1]: 0.072 nM

COc1ccc(S(=O)(=O)N(CC2CC2)C[C@@H](O)[C@H](Cc2ccccc2)NC(=O)[C@@H]2CN(c3cccc(F)c3)C(=O)O2)cc1
Ki [1]: 0.257 nM

COc1cccc(S(=O)(=O)N(Cc2cccs2)C[C@@H](O)[C@H](Cc2ccccc2)NC(=O)[C@@H]2CN(c3ccccc3)C(=O)O2)c1
Ki [1]: 239 nM

COc1ccc(S(=O)(=O)N(CC(C)C)C[C@@H](O)[C@H](Cc2ccccc2)NC(=O)[C@@H]2CN(c3cccc(C(C)=O)c3)C(=O)O2)cc1
Ki [2]: 3.36 nM
Ki [3]: 0.16 nM
Ki [4]: 0.039 nM

O=C(N[C@@H](Cc1ccccc1)[C@H](O)CN(Cc1cccs1)S(=O)(=O)c1cc(F)c(F)cc1F)[C@@H]1CN(c2ccccc2)C(=O)O1
Ki [1]: 170 nM

COc1ccc(S(=O)(=O)N(CC(C)C)C[C@@H](O)[C@H](Cc2ccccc2)NC(=O)[C@@H]2CN(c3ccc(F)c(F)c3)C(=O)O2)cc1
Ki [2]: 8.69 nM
Ki [3]: 1.18 nM
Ki [4]: 0.152 nM
Ki [1]: 0.066 nM

CC(C)CN(C[C@@H](O)[C@H](Cc1ccccc1)NC(=O)[C@@H]1CN(c2cccc(C(F)(F)F)c2)C(=O)O1)S(=O)(=O)c1ccc2c(c1)OCO2
Ki [1]: 0.016 nM

COc1ccc(S(=O)(=O)N(CC(C)C)C[C@@H](O)[C@H](Cc2ccccc2)NC(=O)[C@@H]2CN(c3cccc(F)c3)C(=O)O2)cc1
Ki [2]: 4.94 nM
Ki [3]: 3.56 nM
Ki [4]: 0.08 nM
Ki [1]: 0.083 nM

COc1ccc(S(=O)(=O)N(CC(C)C)C[C@@H](O)[C@H](Cc2ccccc2)NC(=O)[C@H]2CN(c3ccccc3)C(=O)O2)cc1
Ki [1]: 10.7 nM

CC(C)CN(C[C@@H](O)[C@H](Cc1ccccc1)NC(=O)[C@H]1CN(c2ccccc2)C(=O)O1)S(=O)(=O)c1ccc(N)cc1
Ki [1]: 37.4 nM

COc1cccc(S(=O)(=O)N(CC(C)C)C[C@@H](O)[C@H](Cc2ccccc2)NC(=O)[C@@H]2CN(c3ccc(C(C)=O)cc3)C(=O)O2)c1
Ki [1]: 0.84 nM

CC(=O)c1cccc(N2C[C@@H](C(=O)N[C@@H](Cc3ccccc3)[C@H](O)CN(CC(C)C)S(=O)(=O)c3ccc(N)cc3)OC2=O)c1
Ki [1]: 0.032 nM

COc1ccc(S(=O)(=O)N(CC2CC2)C[C@@H](O)[C@H](Cc2ccccc2)NC(=O)[C@@H]2CN(c3ccc(F)c(F)c3)C(=O)O2)cc1
Ki [1]: 0.58 nM

COc1cccc(S(=O)(=O)N(CC2CCCO2)C[C@@H](O)[C@H](Cc2ccccc2)NC(=O)[C@@H]2CN(c3ccccc3)C(=O)O2)c1 (single isomer, unassigned)
Ki [1]: 42 nM

CC(C)CN(C[C@@H](O)[C@H](Cc1ccccc1)NC(=O)[C@@H]1CN(c2ccccc2)C(=O)O1)S(=O)(=O)c1ccc(N)cc1
Ki [2]: 10.3 nM
Ki [3]: 2.08 nM
Ki [4]: 0.92 nM
Ki [1]: 0.53 nM

COc1cccc(S(=O)(=O)N(Cc2cccs2)C[C@@H](O)[C@H](Cc2ccccc2)NC(=O)[C@@H]2CN(c3ccc(C(C)=O)cc3)C(=O)O2)c1
Ki [1]: 29.5 nM

O=C(N[C@@H](Cc1ccccc1)[C@H](O)CN(Cc1cccs1)S(=O)(=O)c1cc(F)c(F)cc1F)[C@@H]1CN(c2cccc(F)c2)C(=O)O1
Ki [1]: 160 nM

COc1ccc(S(=O)(=O)N(CC(C)C)C[C@@H](O)[C@H](Cc2ccccc2)NC(=O)[C@@H]2CN(c3ccc(C(C)=O)cc3)C(=O)O2)cc1
Ki [2]: 1.94 nM
Ki [3]: 0.78 nM
Ki [4]: 0.179 nM

CC(C)CN(C[C@@H](O)[C@H](Cc1ccccc1)NC(=O)[C@@H]1CN(c2cccc(C(F)(F)F)c2)C(=O)O1)S(=O)(=O)c1ccc(OC(F)(F)F)cc1
Ki [1]: 10 nM

CC(C)CN(C[C@@H](O)[C@H](Cc1ccccc1)NC(=O)[C@@H]1CN(c2ccc(F)c(F)c2)C(=O)O1)S(=O)(=O)c1ccc2c(c1)OCO2
Ki [1]: 0.085 nM

COc1cccc(S(=O)(=O)N(Cc2cccs2)C[C@@H](O)[C@H](Cc2ccccc2)NC(=O)[C@@H]2CN(c3cccc(F)c3)C(=O)O2)c1
Ki [1]: 189 nM

COc1ccc(S(=O)(=O)N(CC(C)C)C[C@@H](O)[C@H](Cc2ccccc2)NC(=O)[C@@H]2CN(c3ccc(F)c(F)c3)C(=O)O2)cc1F
Ki [1]: 0.343 nM

COc1ccc(S(=O)(=O)N(CC(C)C)C[C@@H](O)[C@H](Cc2ccccc2)NC(=O)[C@@H]2CN(c3cccc(C(F)(F)F)c3)C(=O)O2)cc1
Ki [1]: 0.006 nM

COc1ccc(S(=O)(=O)N(CC(C)C)C[C@@H](O)[C@H](Cc2ccccc2)NC(=O)[C@@H]2CN(c3cccc(F)c3)C(=O)O2)cc1F
Ki [1]: 0.07 nM

CC(C)CN(C[C@@H](O)[C@H](Cc1ccccc1)NC(=O)[C@@H]1CN(c2cccc(C(F)(F)F)c2)C(=O)O1)S(=O)(=O)c1ccc(N)cc1
Ki [2]: 12.3 nM
Ki [3]: 4.42 nM
Ki [4]: 0.36 nM
Ki [1]: 0.042 nM
